Where “and” joins values, the source holds several entries; their conditions need not be identical. Equal entries are not always repeated.
Tested on: Fibroblast
Assay: Multiplex assay against human fibroblast
Assay type: toxicity, cell-based
Method in brief: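 Values for tubulin, mitochondrial-mass and membrane-permeability phenotypes are per cents of cells with healthy nuclei. These cells were identified by CellPathfinder machine-learning gating of live cells that had been stained at seeding with Hoechst33342, BioTracker Green Microtubule Cytoskeleton Dye, MitoTracker Red and Annexin V Alexa Fluor 680 and imaged on a CQ1 microscope at 37°C and 5% CO2 after compound addition. The gating first set Hoechst high-intensity objects apart from normal cells, then split normal cells into healthy, pyknosed or fragmented nuclei, and pyknosed cells into mitotic or apoptotic.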

[1] = 12 h, 1 µM, compound concentration 1 uM
[2] = 12 h, 10 µM, compound concentration 10 uM
[3] = 24 h, 1 µM, compound concentration 1 uM
[4] = 24 h, 10 µM, compound concentration 10 uM
[5] = 48 h, 1 µM, compound concentration 1 uM
[6] = 48 h, 10 µM, compound concentration 10 uM

SMILES: Cc1cc(-c2ccc3c(c2)CC[C@H]3N2CC3(CCN(C(=O)Cc4cn5cc(C)sc5n4)CC3)C2)ncn1 [PF-5190457]
- Population Apoptotic (%) [1]: 29% and 30%
- Population Fragmented Nuclei (%) [1]: 16% and 18%
- Population Healthy Nuclei (%) [1]: 71% and 46%
- Population Hoechst High Intensity Objects (%) [1]: 4%
- Population Membrane Permeable-Phenotype (%) [1]: 1% and 9%
- Population Mitochondria Different-Phenotype (%) [1]: 5% and 0%
- Population Mitotic Cells (%) [1]: 70%
- Population Normal (%) [1]: 96% and 95%
- Population Tubulin-Different-Phenotype (%) [1]: 24% and 48%
- Total Cell Count [1]: 150 and 121
- Population Apoptotic (%) [2]: 36% and 45%
- Population Fragmented Nuclei (%) [2]: 17% and 20%
- Population Healthy Nuclei (%) [2]: 63% and 55%
- Population Hoechst High Intensity Objects (%) [2]: 4% and 1%
- Population Membrane Permeable-Phenotype (%) [2]: 1% and 6%
- Population Mitochondria Different-Phenotype (%) [2]: 5% and 4%
- Population Mitotic Cells (%) [2]: 63% and 54%
- Population Normal (%) [2]: 95% and 98%
- Population Pyknosed Nuclei (%) [2]: 18% and 24%
- Population Tubulin-Different-Phenotype (%) [2]: 38% and 56%
- Total Cell Count [2]: 186 and 138
- Population Fragmented Nuclei (%) [3]: 19% and 23%
- Population Healthy Nuclei (%) [3]: 72% and 43%
- Population Hoechst High Intensity Objects (%) [3]: 2% and 3%
- Population Membrane Permeable-Phenotype (%) [3]: 1% and 5%
- Population Mitochondria Different-Phenotype (%) [3]: 4% and 5%
- Population Mitotic Cells (%) [3]: 45% and 84%
- Population Normal (%) [3]: 97% and 96%
- Population Tubulin-Different-Phenotype (%) [3]: 26% and 54%
- Total Cell Count [3]: 141 and 126
- Population Apoptotic (%) [4]: 44% and 53%
- Population Fragmented Nuclei (%) [4]: 19% and 25%
- Population Healthy Nuclei (%) [4]: 64% and 49%
- Population Hoechst High Intensity Objects (%) [4]: 3% and 5%
- Population Membrane Permeable-Phenotype (%) [4]: 0% and 1%
- Population Mitochondria Different-Phenotype (%) [4]: 6% and 7%
- Population Mitotic Cells (%) [4]: 55% and 46%
- Population Normal (%) [4]: 96% and 94%
- Population Pyknosed Nuclei (%) [4]: 16% and 25%
- Population Tubulin-Different-Phenotype (%) [4]: 37% and 60%
- Total Cell Count [4]: 180 and 134
- Population Apoptotic (%) [5]: 78% and 34%
- Population Fragmented Nuclei (%) [5]: 30% and 32%
- Population Healthy Nuclei (%) [5]: 59% and 47%
- Population Hoechst High Intensity Objects (%) [5]: 6% and 2%
- Population Mitochondria Different-Phenotype (%) [5]: 2% and 6%
- Population Normal (%) [5]: 93% and 97%
- Population Pyknosed Nuclei (%) [5]: 9% and 20%
- Population Tubulin-Different-Phenotype (%) [5]: 23% and 68%
- Total Cell Count [5]: 157 and 132
- Population Apoptotic (%) [6]: 63% and 62%
- Population Fragmented Nuclei (%) [6]: 22% and 30%
- Population Healthy Nuclei (%) [6]: 66% and 51%
- Population Hoechst High Intensity Objects (%) [6]: 6% and 1%
- Population Membrane Permeable-Phenotype (%) [6]: 0% and 5%
- Population Mitochondria Different-Phenotype (%) [6]: 12% and 14%
- Population Mitotic Cells (%) [6]: 36% and 37%
- Population Normal (%) [6]: 93% and 98%
- Population Pyknosed Nuclei (%) [6]: 10% and 18%
- Population Tubulin-Different-Phenotype (%) [6]: 37% and 64%
- Total Cell Count [6]: 192 and 135

SMILES: CCOc1ccccc1C(=O)NCC1(N2CCN(CC)CC2)CCCCC1
- Population Apoptotic (%) [1]: 8% and 22.22%
- Population Healthy Nuclei (%) [1]: 51.46% and 68.29%
- Population Hoechst High Intensity Objects (%) [1]: 0%
- Population Membrane Permeable-Phenotype (%) [1]: 3.41% and 2.98%
- Population Mitochondria Different-Phenotype (%) [1]: 3.41% and 11.31%
- Population Mitotic Cells (%) [1]: 92% and 77.78%
- Population Normal (%) [1]: 100%
- Population Pyknosed Nuclei (%) [1]: 29.24% and 25.61%
- Population Tubulin-Different-Phenotype (%) [1]: 10.23% and 23.81%
- Total Cell Count [1]: 171 and 246
- Population Apoptotic (%) [2]: 12.35% and 12.82%
- Population Fragmented Nuclei (%) [2]: 13.04% and 5.43%
- Population Healthy Nuclei (%) [2]: 42.93% and 73.37%
- Population Hoechst High Intensity Objects (%) [2]: 0%
- Population Membrane Permeable-Phenotype (%) [2]: 5.06% and 9.63%
- Population Mitochondria Different-Phenotype (%) [2]: 41.77% and 25.19%
- Population Mitotic Cells (%) [2]: 87.65% and 87.18%
- Population Normal (%) [2]: 100%
- Population Pyknosed Nuclei (%) [2]: 44.02% and 21.2%
- Population Tubulin-Different-Phenotype (%) [2]: 65.82% and 80.74%
- Total Cell Count [2]: 184
- Population Apoptotic (%) [3]: 15.79% and 31.25%
- Population Fragmented Nuclei (%) [3]: 10.24% and 5.42%
- Population Healthy Nuclei (%) [3]: 66.87% and 81.25%
- Population Hoechst High Intensity Objects (%) [3]: 0%
- Population Membrane Permeable-Phenotype (%) [3]: 1.8% and 4.1%
- Population Mitochondria Different-Phenotype (%) [3]: 4.5% and 8.72%
- Population Mitotic Cells (%) [3]: 84.21% and 68.75%
- Population Normal (%) [3]: 100%
- Population Pyknosed Nuclei (%) [3]: 22.89% and 13.33%
- Population Tubulin-Different-Phenotype (%) [3]: 12.61% and 24.1%
- Total Cell Count [3]: 166 and 240
- Population Apoptotic (%) [4]: 12.5% and 5.13%
- Population Fragmented Nuclei (%) [4]: 13.66% and 11.26%
- Population Healthy Nuclei (%) [4]: 62.93% and 71.17%
- Population Hoechst High Intensity Objects (%) [4]: 0%
- Population Membrane Permeable-Phenotype (%) [4]: 3.1% and 5.06%
- Population Mitochondria Different-Phenotype (%) [4]: 45.74% and 22.78%
- Population Mitotic Cells (%) [4]: 87.5% and 94.87%
- Population Normal (%) [4]: 100%
- Population Pyknosed Nuclei (%) [4]: 23.41% and 17.57%
- Population Tubulin-Different-Phenotype (%) [4]: 68.22% and 84.81%
- Total Cell Count [4]: 205 and 222
- Population Apoptotic (%) [5]: 21.43% and 23.08%
- Population Fragmented Nuclei (%) [5]: 13.04% and 10.42%
- Population Healthy Nuclei (%) [5]: 79.35% and 84.17%
- Population Hoechst High Intensity Objects (%) [5]: 0%
- Population Membrane Permeable-Phenotype (%) [5]: 0.68% and 0.5%
- Population Mitotic Cells (%) [5]: 78.57% and 76.92%
- Population Normal (%) [5]: 100%
- Population Pyknosed Nuclei (%) [5]: 7.61% and 5.42%
- Population Tubulin-Different-Phenotype (%) [5]: 8.9% and 21.29%
- Total Cell Count [5]: 184 and 240
- Population Apoptotic (%) [6]: 15.79% and 45.16%
- Population Fragmented Nuclei (%) [6]: 15.15% and 7.88%
- Population Healthy Nuclei (%) [6]: 76.62% and 79.25%
- Population Hoechst High Intensity Objects (%) [6]: 1.28% and 0%
- Population Membrane Permeable-Phenotype (%) [6]: 3.39% and 4.71%
- Population Mitochondria Different-Phenotype (%) [6]: 27.12% and 15.18%
- Population Mitotic Cells (%) [6]: 84.21% and 54.84%
- Population Normal (%) [6]: 98.72% and 100%
- Population Pyknosed Nuclei (%) [6]: 8.23% and 12.86%
- Population Tubulin-Different-Phenotype (%) [6]: 62.15% and 89.01%
- Total Cell Count [6]: 234 and 241

Source: ChEMBL document CHEMBL5724801, “EUbOPEN Chemogenomics Library - Multiplex” (2024)
